Experimental data: publication PMC5668626 (Biochemistry and Biophysics Reports, 2015)

What was measured:
[1] = molecular target: Plasmodium falciparum P2 (recombinant) (Plasmodium falciparum); assay: SEC
[2] = molecular target: T1, PfP2-tetramer (Plasmodium falciparum P2, recombinant) (Plasmodium falciparum, UniProt O00806); assay: isothermal titration calorimetry; format: binding
T1 sequence (O00806 1-112): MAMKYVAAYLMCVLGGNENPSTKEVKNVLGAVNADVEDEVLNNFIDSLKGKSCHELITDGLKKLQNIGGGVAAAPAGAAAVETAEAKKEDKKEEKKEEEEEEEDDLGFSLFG
How it was run: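 Recombinant PfP2 tetramer (0.075 mM) in the sample cell, with buffer in the reference cell, at pH 7.4 and 25 °C. The hydrophobic dye ligand (15 mM, syringe) was added in 50 injections of 5 μl, each lasting 10 s and spaced 4 min apart, with stirring. Titration heats were fitted to a binding model for K, ΔH, ΔS and n.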

Row | Compound | stoichiometry N [1] | Kd [2]
1 | Plasmodium falciparum P2 (recombinant) (natural protein) | 4 | –
2 | O=S(=O)(O)c1cccc2cccc(Nc3ccccc3)c12 [ANS] | – | 102 µM
